Assay [1] can be described thus: Rate constants were calculated for the compound by linear regression analysis.
The test system of assay [2] is Mus musculus. Kind of assay: Body weight difference the relation of the test animal to control animal weight was calculated at the 120 mg/kg doses. It is filed as functional. In outline:
(§1)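 P388 leukemia ascitic fluid implanted intraperitoneally into CD2F1 mice. Dosing was intraperitoneal, starting 24 h after inoculation, once daily for five doses, as a suspension in saline and Tween 80 made fresh each day. Some compounds were given in Klucel (hydroxypropylcellulose) or in saline/Tween/alcohol instead. Acute toxicity was checked on day 5 and the study was evaluated on day 30.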

Assay [3] has as its system Mus musculus. Kind of assay: Body weight difference the relation of the test animal to control animal weight was calculated at the 15 mg/kg doses. It is filed as functional. The method, boiled down:
as §1

Assay [4] deals with Mus musculus. Kind of assay: Body weight difference the relation of the test animal to control animal weight was calculated at the 30 mg/kg doses. The assay is classed as functional. In outline:
as §1

The test system of assay [5] is Mus musculus. In words: Body weight difference the relation of the test animal to control animal weight was calculated at the 60 mg/kg doses. It is filed as functional. In outline: as §1
Assay [6] has as its system Mus musculus. In words: Body weight difference the relation of the test animal to control animal weight was calculated at the 7.5 mg/kg doses. The assay is classed as functional. The method, boiled down: as §1
Assay [7] deals with Mus musculus. Kind of assay: Tumor cell population at the end of treatment relative to its size at the beginning of the treatment was calculated at the 15 mg/kg doses. It is filed as functional. The method, boiled down:
as §1

The subject of assay [8] is Mus musculus. In words: Tumor cell population at the end of treatment relative to its size at the beginning of the treatment was calculated at the 30 mg/kgd oses. Particulars: dose 30 mg/kg. It is filed as functional. The method, boiled down:
as §1

For assay [9], the system named is Mus musculus. In words: Tumor cell population at the end of treatment relative to its size at the beginning of the treatment was calculated at the 7.5 mg/kg doses. The assay is classed as functional. In outline:
as §1

The subject of assay [10] is P388. In words: Compound was tested for antitumor activity against P388 lymphocytic leukemia at the dose 15 mg/kg. The assay is classed as functional, Mus musculus. In outline: as §1
Assay [11] deals with P388. In words: Compound was tested for antitumor activity against P388 lymphocytic leukemia at the dose 30 mg/kg. It is filed as functional, Mus musculus. The method, boiled down: as §1
The test system of assay [12] is P388. In words: Compound was tested for antitumor activity against P388 lymphocytic leukemia at the dose 7.5 mg/kg. The assay is classed as functional, Mus musculus. In outline: as §1
Assay [13] concerns P388. In words: Compound was tested for antitumor activity against P388 lymphocytic leukemia at the dose 60 mg/kg. It is filed as functional, Mus musculus. In outline:
as §1

Assay [14] deals with P388. Kind of assay: Compound was tested for antitumor activity against P388 lymphocytic leukemia at the dose 120 mg/kg. It is filed as functional, Mus musculus. In outline:
as §1

The test system of assay [15] is Mus musculus. In words: Body weight difference the relation of the test animal to control animal weight was calculated at the 100 mg/kg doses. It is filed as functional. In outline:
as §1

The subject of assay [16] is Mus musculus. Kind of assay: Body weight difference the relation of the test animal to control animal weight was calculated at the 12.5 mg/kg doses. It is filed as functional. In outline:
as §1

Assay [17] concerns Mus musculus. In words: Body weight difference the relation of the test animal to control animal weight was calculated at the 25 mg/kg doses. The assay is classed as functional. The method, boiled down: as §1
The test system of assay [18] is Mus musculus. In words: Body weight difference the relation of the test animal to control animal weight was calculated at the 50 mg/kg doses. The assay is classed as functional. The method, boiled down:
as §1

Assay [19] relates to Mus musculus. In words: Tumor cell population at the end of treatment relative to its size at the beginning of the treatment was calculated at the 25 mg/kg doses. It is filed as functional. In outline:
as §1

Assay [20] deals with Mus musculus. Kind of assay: Tumor cell population at the end of treatment relative to its size at the beginning of the treatment was calculated at the 50 mg/kg doses. It is filed as functional. In outline: as §1
Assay [21] deals with Mus musculus. In words: Tumor cell population at the end of treatment relative to its size at the beginning of the treatment was calculated at the 12.5 mg/kg doses. The assay is classed as functional. In outline:
as §1

The test system of assay [22] is P388. Kind of assay: Compound was tested for antitumor activity against P388 lymphocytic leukemia at the dose 12.5 mg/kg. It is filed as functional, Mus musculus. In outline:
as §1

The test system of assay [23] is P388. Kind of assay: Compound was tested for antitumor activity against P388 lymphocytic leukemia at the dose 25 mg/kg. The assay is classed as functional, Mus musculus. The method, boiled down:
as §1

For assay [24], the system named is P388. In words: Compound was tested for antitumor activity against P388 lymphocytic leukemia at the dose 50 mg/kg. It is filed as functional, Mus musculus. In outline:
as §1

Assay [25] has as its system Mus musculus. Kind of assay: Body weight difference the relation of the test animal to control animal weight was calculated at the 240 mg/kg doses. The assay is classed as functional. The method, boiled down: as §1
Assay [26] has as its system P388. Kind of assay: Compound was tested for antitumor activity against P388 lymphocytic leukemia at the dose 240 mg/kg. It is filed as functional, Mus musculus. The method, boiled down:
as §1

Several values for one entry are separate records, joined by “and”; a condition that tells them apart may be missing. Identical values can stand only once.

Regarding `Cc1c(COC(=O)NC(C)C)c(COC(=O)NC(C)C)c(-c2ccccc2)n1C`, the K' in [1] is 1.68 abs/time.
The T/C is the ratio of treated to control. With `CC(C)NC(=O)OCc1cn(C)c(-c2ccccc2)c1COC(=O)NC(C)C`, the BDW in the assay on Mus musculus [2] is listed as -4.6 g; with Mus musculus [3], -0.1 g; in the assay on Mus musculus [4] it was -2.3 g; with Mus musculus [5], -4 g; in the assay on Mus musculus [6] it was 0.1 g. The KE in the assay with Mus musculus [7] is given as -0.04; with Mus musculus [8], -0.15; with Mus musculus [9], -0.04. Besides, the T/C with P388 [10] was 148%; in the assay with P388 [11], 100%; with P388 [12] it was 127%. The K' in assay [1] is 0.0935 abs/time.
As for `COc1ccc2c(c1)CCn1cc(COC(=O)NC(C)C)c(COC(=O)NC(C)C)c1-2`, the BDW in the assay on Mus musculus [3] was -3 g; with Mus musculus [4], -3.1 g; in the assay with Mus musculus [6], -2.6 g. The KE is reported as -0.04 in the assay with Mus musculus [7] and 0.16 in the assay with Mus musculus [9]. In addition, the T/C with P388 [10] was 125%; in the assay on P388 [12], 175%. In addition, in [1], the K' is 0.449 abs/time.
For `COc1ccc(C2C(COC(=O)NC(C)C)=C(COC(=O)NC(C)C)CN2C)cc1` (stereo not drawn), the BDW in the assay with Mus musculus [2] (120 mg/kg) is -1.9 g and -1.2 g. For the same molecule, the T/C is recorded as 158% with P388 [13] and 110% in the assay with P388 [14].
With `CC(C)NC(=O)OCc1cn(C)c(-c2ccc(F)cc2)c1COC(=O)NC(C)C`, the BDW was -0.4 g in the assay with Mus musculus [3], -2.2 g in the assay with Mus musculus [4] and -2.7 g in the assay with Mus musculus [5]. Besides, the KE in the assay on Mus musculus [7] was 0.04; in the assay with Mus musculus [8], 0.21. Also, the T/C in the assay on P388 [10] is 145%; with P388 [11], 188%. In addition, the K' in assay [1] was 0.0516 abs/time.
Take `CNC(=O)OCC1=C(COC(=O)NC)[C@@H](c2ccccc2)N(C)[C@H]1c1ccccc1`: the BDW in the assay on Mus musculus [15] is listed as -4.3 g; in the assay with Mus musculus [16] it was -0.1 g; in the assay on Mus musculus [17] it was -1.4 g; with Mus musculus [18], -1.7 g. Moreover, the KE in the assay with Mus musculus [19] is given as 0; in the assay on Mus musculus [20] it was 1.06; in the assay on Mus musculus [21], -1.16. Moreover, the T/C was 116% in the assay with P388 [22], 136% with P388 [23] and 154% with P388 [24].
For the molecule `CC(C)NC(=O)OCC1=C(COC(=O)NC(C)C)C(c2ccc(F)cc2)N(C)C1` (stereo not drawn), the results for the BDW in the assay on Mus musculus [2], in the assay with Mus musculus [25] and in the assay on Mus musculus [5] were -2.7 g, -2.7 g and -0.2 g, respectively. Besides, the values for the T/C in the assay with P388 [13], in the assay on P388 [14] and in the assay on P388 [26] were 112%, 131% and 137%, respectively.

The values above are taken from ChEMBL document CHEMBL1123478, “Synthesis and antineoplastic activity of bis[[[(alkylamino)carbonyl]oxy]methyl]-substituted 3-pyrrolines as prodrugs of tumor inhibitory pyrrole bis(carbamates)” (1986).
